Bridges are numbered along the chain shown (N, C = ends). Where no end group is shown, it is not given here.
Assays:
[1] = test system: FL-BCRs on transduced Raji lymphoma cells; experiment: Surface staining of BCR-transduced Raji cells by biotinylated peptides; type: binding, human; conditions: synthetic biotinylated peptides, flow cytometry
Procedure, shortened: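 Raji cells were lentivirally transduced with a lymphoma BCR scFv fused to a membrane-anchored human antibody Fc fragment, then FACS-sorted for BCR carriers. Cells were grown with 10% FBS, 10 mM Hepes, penicillin/streptomycin and 2 mM GlutaMAX. Surface staining used synthetic biotinylated peptides and an anti-IgG Fc antibody, read by flow cytometry. One Raji population served as the Fc-staining control.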

[2] = test system: cells from FL patient 4 biopsy; experiment: Flow cytometry staining of control biopsy cells; type: binding, human; conditions: control biopsy sample
Procedure, shortened: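 Flow cytometry on control B cells from a lymphoma biopsy, stained with a synthetic biotinylated cyclic peptide ligand. B cells were gated with a B220-specific antibody. Bound peptide was detected with FITC-labelled streptavidin.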

Sequence | binding to BCRs on transduced Raji cells (in words) [1] | staining by the FL1 peptide (in words) [2]
CTTDQARKC (disulfide 1-9 (inferred)) [FL3] | BCRs capable of binding to the peptides were present on these cells | –
CILDLPKFC (disulfide 1-9 (inferred)) [FL1] | BCRs capable of binding to the peptides were present on these cells | did not demonstrate any significant staining
CMPHWQNHC (disulfide 1-9 (inferred)) [FL2] | BCRs capable of binding to the peptides were present on these cells | –
